Test results: ChEMBL document CHEMBL3745596, “Chlorophenoxy aminoalkyl derivatives as histamine H(3)R ligands and antiseizure agents” (Bioorg Med Chem, 2016)
Calls of active or inactive are those of the source.

How the values were obtained:
Histamine H3 receptor [1] = target: T1, Histamine H3 receptor (Homo sapiens, UniProt Q9Y5N1); experiment: Antagonist activity at human recombinant histamine H3 receptor expressed in HEK293 cells assessed as inhibition of forskolin/(R)(-)-alpha-methylhistamine-induced cAMP accumulation after 1 hr by TR-FRET immunoassay; assay type: functional, cell-based
T1 sequence (Q9Y5N1 whole entry): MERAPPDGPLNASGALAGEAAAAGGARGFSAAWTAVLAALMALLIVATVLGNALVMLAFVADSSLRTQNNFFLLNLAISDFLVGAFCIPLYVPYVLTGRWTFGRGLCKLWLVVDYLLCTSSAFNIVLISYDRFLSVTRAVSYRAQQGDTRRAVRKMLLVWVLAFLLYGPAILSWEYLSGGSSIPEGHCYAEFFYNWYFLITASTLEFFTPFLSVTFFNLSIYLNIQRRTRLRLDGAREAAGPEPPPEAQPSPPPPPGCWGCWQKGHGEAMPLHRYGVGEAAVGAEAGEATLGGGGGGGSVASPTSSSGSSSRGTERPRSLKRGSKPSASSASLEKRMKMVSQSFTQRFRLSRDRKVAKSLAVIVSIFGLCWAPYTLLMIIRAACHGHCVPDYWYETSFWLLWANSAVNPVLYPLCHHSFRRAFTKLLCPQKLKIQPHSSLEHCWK
Summary of the method: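 HEK293 cells stably expressing hH3R, stimulated 30 min at room temperature with (R)(-)-α-methylhistamine (15 nM), forskolin and antagonist (0.1 nM–10 µM range) added together. cAMP read by TR-FRET (Eu-cAMP tracer, ULight anti-cAMP antibody, 1 h), converted via cAMP standard curve to % maximal response. Sigmoidal dose–response fit; mean of three experiments, each in triplicate.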

Mus musculus [2] = experiment: Neurotoxicity in CF1 albino mouse at 3 mg/kg, ip after 0.5 hrs by rotarod test; assay type: toxicity, organism-based; conditions: in vivo
Summary of the method: (§1)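 Rotarod neurotoxicity in male albino CF-1 mice dosed ip with compound suspended in 0.5% methylcellulose. Animal placed on a 1 inch diameter knurled plastic rod rotating at 6 rpm. Neurotoxicity scored when the animal falls off three times within 1 min. Readout is number of animals toxic/number tested at the stated time after dosing. TD50 with 95% confidence interval from the quantitative study.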

Mus musculus [3] = experiment: Anticonvulsant activity in CF1 albino mouse assessed as protection against maximal electroshock-induced seizure at 100 mg/kg, ip after 4 hrs; assay type: functional, organism-based
Summary of the method: (§2)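 Male CF-1 mice dosed ip as suspension in 0.5% methylcellulose. Corneal electrodes deliver 60 Hz alternating current, 50 mA for […], after a drop of 0.5% tetracaine HCl in 0.9% NaCl per eye. Protection means abolition of hindlimb tonic extension; scored as protected/tested, or ED50 with 95% confidence interval.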

Mus musculus [4] = experiment: Neurotoxicity in CF1 albino mouse at 30 mg/kg, ip after 0.5 hrs by rotarod test; assay type: toxicity, organism-based; conditions: in vivo; summary of the method: as §1
HEK293 = experiment: Antiproliferative activity against human HEK293 cells assessed as cell viability after 48 hrs by formazan EZ4U dye based assay; conditions: HEK293, 48 h
Summary of the method: (§3)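 HEK-293 (1.5 × 10⁴/well) or IMR-32 (2 × 10⁴/well) cells in DMEM with 10% FBS, 37 °C, 5% CO₂, grown 24 h to about 60% confluence; compounds 0.01–250 µM final, DMSO at most 1%, 48 h.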

[5] = Antiproliferative activity against human IMR32 cells assessed as cell viability after 48 hrs by formazan EZ4U dye based assay; conditions: IMR-32, 48 h; summary of the method: as §3
Mus musculus [6] = experiment: Anticonvulsant activity in CF1 albino mouse assessed as protection against subcutaneous pentetrazole-induced seizure at 30 mg/kg, ip after 4 hrs; assay type: functional, organism-based
Summary of the method: (§4)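 Male CF-1 mice, ip in 0.5% methylcellulose; pentetrazole at CD97 (85 mg/kg) injected subcutaneously in a loose fold of neck skin. Observed 30 min; absence of even a threshold seizure (single clonic spasm lasting at least 5 s) counted as protection. Scored protected/tested, or ED50.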

Liver microsome = experiment: Drug metabolism in human liver microsomes after 2 hrs by UPLC-MS/MS analysis; assay type: ADME
Summary of the method: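 Pooled adult male and female human liver microsomes 1 mg/mL in 0.1 M Tris–HCl pH 7.4 with NADPH regeneration system; started after 5 min preincubation at 37 °C, incubated 2 h at 37 °C, stopped with cold methanol, centrifuged, supernatant analysed by UPLC with ESI tandem quadrupole MS.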

Mus musculus [7] = experiment: Neurotoxicity in CF1 albino mouse assessed as unable to grasp rotarod and death at 100 mg/kg, ip after 0.5 hrs by rotarod test; assay type: toxicity, organism-based; conditions: in vivo
Summary of the method: (§5)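 Male albino CF-1 mice dosed ip with compound suspended in 0.5% methylcellulose, then placed on a 1-inch knurled plastic rod turning at 6 rpm. A fall three times within 1 min counted as neurotoxicity. Observations were made at 0.5 h and 4 h after dosing. Result given as animals showing toxicity per animals tested, with the kind of toxicity recorded.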

Rattus norvegicus = experiment: Anticonvulsant activity in Sprague-Dawley rat assessed as protection against maximal electroshock-induced seizure at 30 mg/kg, po; assay type: functional
Cytochrome P450 3A4 = Cytochrome P450 3A4 (Homo sapiens, UniProt P08684); experiment: Inhibition of CYP3A4 (unknown origin) up to 10 uM; assay type: ADME
Cytochrome P450 3A4, sequence (P08684 whole entry): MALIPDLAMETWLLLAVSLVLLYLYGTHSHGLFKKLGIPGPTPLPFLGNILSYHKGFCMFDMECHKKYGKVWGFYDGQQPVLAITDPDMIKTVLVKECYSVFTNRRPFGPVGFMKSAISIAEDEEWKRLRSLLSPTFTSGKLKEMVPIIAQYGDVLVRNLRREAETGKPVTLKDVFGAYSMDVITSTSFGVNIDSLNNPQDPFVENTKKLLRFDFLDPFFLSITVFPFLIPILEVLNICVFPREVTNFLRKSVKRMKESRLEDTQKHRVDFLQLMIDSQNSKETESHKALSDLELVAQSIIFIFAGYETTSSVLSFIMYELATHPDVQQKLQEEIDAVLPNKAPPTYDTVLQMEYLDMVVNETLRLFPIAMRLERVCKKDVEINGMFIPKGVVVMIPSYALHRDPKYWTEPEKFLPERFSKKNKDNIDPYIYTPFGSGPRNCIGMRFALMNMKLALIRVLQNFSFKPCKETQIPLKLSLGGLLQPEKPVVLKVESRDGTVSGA

Mus musculus [8] = experiment: Anticonvulsant activity in CF1 albino mouse assessed as protection against maximal electroshock-induced seizure at 30 mg/kg, ip after 4 hrs; assay type: functional, organism-based; summary of the method: as §2
Mus musculus [9] = experiment: Neurotoxicity in CF1 albino mouse at 30 mg/kg, ip after 4 hrs by rotarod test; assay type: toxicity, organism-based; conditions: in vivo; summary of the method: as §1
Mus musculus [10] = experiment: Anticonvulsant activity in CF1 albino mouse assessed as protection against maximal electroshock-induced seizure at 30 mg/kg, ip after 0.5 hrs; assay type: functional, organism-based; summary of the method: as §2
Mus musculus [11] = experiment: Neurotoxicity in CF1 albino mouse at 10 mg/kg, ip after 0.5 hrs by rotarod test; assay type: toxicity, organism-based; conditions: in vivo
Summary of the method: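 Rotarod neurotoxicity in male CF-1 mice dosed ip as 0.5% methylcellulose suspension: mouse placed on 1 inch knurled rod rotating at 6 rpm; toxicity when the animal falls off three times within 1 min, with other signs noted. Scored as toxic/tested at 0.5 h and 4 h.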

Mus musculus [12] = experiment: Anticonvulsant activity in CF1 albino mouse assessed as protection against subcutaneous pentetrazole-induced seizure at 30 mg/kg, ip after 0.5 hrs; assay type: functional, organism-based; summary of the method: as §4
Mus musculus [13] = experiment: Neurotoxicity in CF1 albino mouse assessed as death at 300 mg/kg, ip after 0.5 hrs by rotarod test; assay type: toxicity, organism-based; conditions: in vivo; summary of the method: as §5
Mus musculus [14] = experiment: Anticonvulsant activity in CF1 albino mouse assessed as protection against maximal electroshock-induced seizure at 100 mg/kg, ip after 0.5 hrs; assay type: functional, organism-based; summary of the method: as §2
Mus musculus [15] = experiment: Neurotoxicity in CF1 albino mouse at 100 mg/kg, ip after 4 hrs by rotarod test; assay type: toxicity, organism-based; conditions: in vivo; summary of the method: as §1
Histamine H3 receptor [16] = target: T1, Histamine H3 receptor; experiment: Displacement of [3H]-Nalpha-methylhistamine from human recombinant histamine H3 receptor expressed in HEK293 cells after 90 mins; assay type: cell-based
Mus musculus [17] = experiment: Anticonvulsant activity in CF1 albino mouse assessed as protection against maximal electroshock-induced seizure at 3 mg/kg, ip after 0.5 hrs; assay type: functional, organism-based; summary of the method: as §2
Mus musculus [18] = experiment: Anticonvulsant activity in CF1 albino mouse assessed as protection against maximal electroshock-induced seizure at 10 mg/kg, ip after 0.5 hrs; assay type: functional, organism-based; summary of the method: as §2
Mus musculus [19] = experiment: Neurotoxicity in CF1 albino mouse at 300 mg/kg, ip after 4 hrs by rotarod test; assay type: toxicity, organism-based; conditions: in vivo; summary of the method: as §1

In the case of `Clc1ccc(OCCCCCCCN2CCCCC2)cc1.O=C(O)C(=O)O`, the EC50 (Histamine H3 receptor [1]) is reported as 0.075 µM, the Activity (Mus musculus [2]) is reported as “Non-toxic” and the Activity (Mus musculus [3]) is reported as “Active”. For the same compound, the Activity (Mus musculus [4]) was “Non-toxic”, the IC50 (HEK293) was 33.6 µM and the IC50 [5] was 15.5 µM. For the same compound, the Activity (Mus musculus [6]) was “inactive”, the Drug metabolism (Liver microsome) was “metabolite_detected” and the Activity (Mus musculus [7]) was “Toxic”. For the same compound, the Activity (Rattus norvegicus) was 25%, the “inhibition (INH)” value (Cytochrome P450 3A4) was “Not Active” and the Activity (Mus musculus [8]) was “inactive”. For the same compound, the Activity (Mus musculus [9]) was “Non-toxic”, the Activity (Mus musculus [10]) was “Active” and the Activity (Mus musculus [11]) was “Non-toxic”. For the same compound, the Activity (Mus musculus [12]) was “inactive”, the Activity (Mus musculus [13]) was “Toxic” and the Activity (Mus musculus [14]) was “Active”. The Activity (Mus musculus [15]) was “Non-toxic”, the Ki (Histamine H3 receptor [16]) was 0.128 µM and the Activity (Mus musculus [17]) was “inactive”. For the same compound, the Activity (Mus musculus [18]) was “inactive” and the Activity (Mus musculus [19]) was “Non-toxic”.
